In the library only some 3.2% were active in any assay of this set; here they are far more common.
rRNA inh HTS: selective bacterial rRNA inhibition in E. coli; E. coli WT GFP vs humanized-ribosome RFP mutants, fluorescence, 24 h; stronger effect = lower value; DMSO median 0, no signal -100; GFP signal change (wild-type ribosome), % (concentration not given with the values); actives 1.6% (n = 350,000); AID 720706;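 active means significant combined selectivity score with lowered wild-type GFP, culture density cut under 30%, mutant RFP and density less affected; inactive means any of these conditions unmet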
PfHsp90 set2: growth inhibition of yeast expressing Plasmodium Hsp90. actives 0.32% (n = 310,000). S. cerevisiae expressing PfHsp90, BacTiter-Glo ATP, 48 h; yeast lacking PDR1 and PDR3 efflux regulators. inhibition, % at 9.4 µM;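 active means every replicate shows inhibition above about 80%, whatever the replicate mean, limit read from the data; inconclusive means mean inhibition reaches the set limit but some replicate falls short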;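 further: 0% = DMSO neutral controls and 100% = 20 µM radicicol positive controls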
Cneo AK release: causes C. neoformans cell lysis; actives 0.2% (n = 360,000); lysis activity, % at 15 µM; AID 651654; adenylate kinase release luminescence, 4 h; normalised: neutral wells 0, clomiphene wells 100;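 active means mean lysis activity across replicates of at least 80%, whatever share of replicates individually reach that level; inactive means mean lysis activity below 80%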
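Assay system: C. neoformans cells. Amount: yeast cell density of 5 × 10^6 cells/mL. Technique: AK luminescence. Buffer or medium: YPD. Times: static 4 h at 37 °C with compound, 1 h detection. Dosing: single-point compound dose. Read-out: lysis from increased AK signal.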
DENV2 CPE rescue: protects cells from dengue virus 2 cytopathic effect; CPE inhibition, % at 9.99 µM; actives 1.7% (n = 350,000); AID 651640; DENV2-infected cells, cytopathic effect rescue, plate reader; in the data active means CPE inhibition above about 20%, passing the limit was not always enough; inconclusive means no clear call, values can overlap the other calls; tested in BHK-21 cells;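 further: 0% = median of neutral control wells and 100% = median of positive control wells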
MLL AF4-AF9 inh: blocks AF4 peptide binding to human AF9. P42568. AlphaScreen, biotin-AF4 peptide binding to FLAG-AF9. inhibition, % at 10 µM. actives 0.47% (n = 350,000);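 active means every replicate reaching a set inhibition limit, whatever the replicate mean, cut at about 25% in these data; inconclusive means mean inhibition reaches that limit but some replicates miss it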;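 further: 0% = plate neutral control median and 100% = total signal loss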
S100A4 inh HTS: inhibitors of human S100A4 binding to myosin IIA peptide | inhibition, % at 10.7 µM | S100A4/TAMRA-MyoIIA peptide fluorescence polarization | P26447 | actives 0.14% (n = 360,000) | AID 652163;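 active means mean inhibition of at least 70% across replicates, with every replicate also reaching that level; inconclusive means mean inhibition reaches 70% but some replicates fall short; inactive means mean inhibition below 70%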
Target sequence (P26447 whole entry, looked up): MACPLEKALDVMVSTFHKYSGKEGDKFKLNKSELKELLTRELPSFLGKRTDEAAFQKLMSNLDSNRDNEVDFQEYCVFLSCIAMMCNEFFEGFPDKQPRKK
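Assay system: human S100A4 monomer with TAMRA-labelled myosin IIA peptide / Buffer or medium: Calcium-containing HEPES buffer, pH 7.2 / Reagent: TAMRA-labelled myosin IIA heavy-chain peptide probe, 5 nM / Compound: one dose per compound / Timing: polarization read 5 min after assay mix addition, stable 5–60 min / Benchmarks: neutral control DMSO, positive control TFP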
Numbers without * were called inactive; ? = inconclusive; nt = no result given.

SMILES	rRNA inh HTS	PfHsp90 set2	Cneo AK release	DENV2 CPE rescue	MLL AF4-AF9 inh	S100A4 inh HTS
C[C@H]1CCCCO[C@H](CN(C)S(=O)(=O)c2ccccc2)[C@@H](C)CN([C@@H](C)CO)C(=O)c2cc(NC(=O)Nc3ccc4c(c3)OCO4)ccc2O1	-1	nt	-2	61*	10	2
C[C@@H]1CN([C@@H](C)CO)C(=O)Cc2cc(NS(=O)(=O)c3cn(C)cn3)ccc2O[C@@H]1CN(C)C(=O)Nc1ccc2c(c1)OCO2	1	nt	-1	28*	-31	-5
CC(C)[C@@H]1CC2=C(C(=O)OC(C)(C)O2)[C@H](CCc2ccccc2)O1	2	nt	nt	42*	-6	-3
O=C(C[C@H]1CC[C@H]2[C@@H](COC[C@@H](O)CN2S(=O)(=O)c2ccccc2Cl)O1)NCc1ccccc1Cl	-4	nt	-1	73*	-1	13
CC(=O)N1CCCCN2[C@H](C1)[C@H](c1ccc(-c3cccc(C(=O)N(C)C)c3)cc1)[C@@H]2CO	0	nt	-1	0	2	18
COc1ccc(C(C)(C)C)cc1NC(=O)Nc1ccc2c(c1)OCO2	nt	86*	-1	nt	nt	nt
COc1ccc(NC(=O)N(C)C[C@@H]2Oc3ccc(NS(=O)(=O)c4ccc(F)cc4)cc3C(=O)N([C@@H](C)CO)C[C@@H]2C)cc1	2	nt	1	0	-4	-5
Cc1ccc(N(C(=O)c2nsc(Cl)c2Cl)C(C(=O)NC2CCCC2)c2ccc(O)cc2)cc1C (configuration not stated)	-5	17	nt	84*	-10	4
O=C(CN1CCOCC1)N1CCCCN2[C@H](CO)[C@@H](c3ccc(-c4ccccc4)cc3)[C@H]2C1	4	nt	-3	54*	5	-1
C[C@@H]1CN([C@@H](C)CO)C(=O)c2cc(NC(=O)C3CCCCC3)ccc2O[C@H]1CN(C)S(=O)(=O)c1ccc(F)cc1	-3	nt	12	-1	-1	12
CN(C)c1ccc(C=Cc2nccc3ccccc23)cc1	93	nt	-11	6	2	88*
c1ccc(-c2cn(C[C@H]3CC[C@@H]([C@@H]4CC[C@H](Cn5cc(-c6ccccc6)nn5)O4)O3)nn2)cc1	1	18	1	34*	0	-6
CCN(CC)c1ccc(/C=N/NC(=O)c2ccc(Br)o2)cc1	-23*	5	nt	nt	12	-7
CCOc1ccc(/C=N/NC(=O)c2ccccc2C)cc1CN1CC2CC(C1)c1cccc(=O)n1C2 (configuration not stated)	-6	37	-1	-19	nt	94*
Cc1oc(/N=C/c2cccc3ccccc23)c(C#N)c1C	12	-36	16	-10	7	-22
O=C(Cc1cccnc1)N1CC(=O)N2[C@@H](CO)[C@H](c3ccc(C4=CCCC4)cc3)[C@@H]2C1	1	nt	nt	8	-4	-8
Cc1ccc(S(=O)(=O)Nc2ccc3c(c2)C(=O)N([C@@H](C)CO)C[C@H](C)[C@H](CN(C)S(=O)(=O)c2cccs2)O3)cc1	0	nt	-5	5	0	-6
COc1ccc(NC(=O)Nc2ccc3c(c2)C(=O)N([C@@H](C)CO)C[C@H](C)[C@@H](CN(C)C(=O)NC2CCCCC2)OCCCC[C@H](C)O3)cc1	-1	nt	nt	4	-1	-2
CCCC#Cc1cnc2c(c1)C(=O)N([C@@H](C)CO)C[C@H](C)[C@@H](CN(C)C(=O)Nc1cccc(F)c1)O2	0	nt	0	7	2	1
CC(=O)N[C@H]1CC[C@H](CCNC(=O)C2CCC2)O[C@@H]1CO	2	nt	101*	-16	0	7
O=C(NCc1ccc(Cl)cc1)C1C2C=CC3(CN(Cc4cccnc4)C(=O)C13)O2 (configuration not stated)	-15	5	-4	nt	1	-4
C[C@H]1CN([C@@H](C)CO)C(=O)Cc2cc(NC(=O)Nc3ccc4c(c3)OCO4)ccc2O[C@@H]1CN(C)S(C)(=O)=O	4	nt	nt	26*	-1	20
CCC(=O)N1CCCCN2[C@H](CO)[C@H](c3ccc(C#Cc4cccnc4)cc3)[C@@H]2C1	-2	nt	0	-5	-4	-10
C[C@@H]1CCc2cnnn2COC[C@@H](Cc2ccccc2)NC1=O	3	nt	39	2	4	-2
COc1cc(NC(=O)CSCC(=O)Nc2cccc(C(F)(F)F)c2)c(Cl)cc1Cl	-31*	-4	-2	7	-8	-1

Screens: PubChem BioAssay, Broad Institute
